Usually inhibition stands for the relative decrease from the control value, in per cent.

Data set [1] has as its target CYP3A4 (Homo sapiens, UniProt P08684). Kind of data set: Inhibition of CYP3A4 (unknown origin) using midazolam substrate at 2.5 uM. The format is ADME. Particulars: probe midazolam. The gist of the method:
(§1)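 Human liver microsomes with probe substrate and an NADPH-regenerating system in 0.1 M potassium phosphate pH 7.4 at 37 °C, run in duplicate. Inhibitor at 0–20 μM (0–2.5 μM for one compound), eight concentrations. Reactions were stopped with acetonitrile/formic acid containing isotope-labelled internal standard, and metabolite area ratios were compared with and without inhibitor. IC50 was taken by linear interpolation between bracketing concentrations.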

In data set [2] the target is T1, Cytochrome P450 2C8 (Homo sapiens, UniProt P10632).
T1 sequence (P10632 whole entry): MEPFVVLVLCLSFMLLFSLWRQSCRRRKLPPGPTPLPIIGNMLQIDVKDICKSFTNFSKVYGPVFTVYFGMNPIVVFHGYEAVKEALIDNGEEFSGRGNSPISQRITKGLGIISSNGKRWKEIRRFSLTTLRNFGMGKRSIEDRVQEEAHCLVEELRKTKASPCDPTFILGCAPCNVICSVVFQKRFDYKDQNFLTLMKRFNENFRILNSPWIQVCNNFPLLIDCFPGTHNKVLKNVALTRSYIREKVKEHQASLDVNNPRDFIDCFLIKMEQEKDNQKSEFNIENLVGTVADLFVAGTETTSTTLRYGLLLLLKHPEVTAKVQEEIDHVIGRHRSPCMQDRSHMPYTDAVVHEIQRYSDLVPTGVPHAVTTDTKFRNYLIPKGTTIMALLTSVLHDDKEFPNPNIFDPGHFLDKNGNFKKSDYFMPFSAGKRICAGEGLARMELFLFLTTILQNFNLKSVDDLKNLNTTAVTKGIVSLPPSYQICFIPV
The data set can be described thus: Inhibition of CYP2C8 (unknown origin) using amodiaquine substrate at 20 uM. In kind it is ADME. The note with it: 20 µM. The gist of the method: as §1

SMILES strings stand for the structures.

CYP3A4, sequence (P08684 whole entry): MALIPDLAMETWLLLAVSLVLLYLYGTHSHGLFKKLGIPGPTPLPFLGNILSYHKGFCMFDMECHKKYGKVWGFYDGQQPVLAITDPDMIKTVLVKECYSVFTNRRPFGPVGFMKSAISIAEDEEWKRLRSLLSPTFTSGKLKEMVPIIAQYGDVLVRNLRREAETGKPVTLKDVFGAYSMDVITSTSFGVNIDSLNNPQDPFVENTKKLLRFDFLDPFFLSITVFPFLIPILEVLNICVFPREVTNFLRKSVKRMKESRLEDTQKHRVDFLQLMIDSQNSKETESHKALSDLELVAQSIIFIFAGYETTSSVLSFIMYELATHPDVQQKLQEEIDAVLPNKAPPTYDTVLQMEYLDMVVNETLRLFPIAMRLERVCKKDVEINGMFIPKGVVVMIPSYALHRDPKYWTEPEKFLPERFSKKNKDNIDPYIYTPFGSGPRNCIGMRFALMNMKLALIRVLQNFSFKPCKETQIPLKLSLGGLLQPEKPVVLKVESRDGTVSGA

Consider `Cn1c(=O)n(Cc2ccc(C(=O)O)cc2)c(=O)c2cc(C#CCc3ccccc3)ccc21`, for which the inhibition at 2.5 µM in data set [1] is less than 50%.

Take `Cc1cc(CNC(=O)c2cc(C(=O)NCc3ccc(F)c(C)c3)ncn2)ccc1F`: the inhibition (INH) in data set [2] was more than 10%.

These data come from ChEMBL document CHEMBL3352788, “Characterization of selective exosite-binding inhibitors of matrix metalloproteinase 13 that prevent articular cartilage degradation in vitro” (J Med Chem, 2014).
